Most compounds without a hit are left out; they make up all but 2.3% or so of the library.
SR-BI DiI-HDL act: SR-BI HDL lipid transfer activation; CHO ldlA[mSR-BI] cells, DiI-HDL uptake fluorescence, 3 h; 100 = double the neutral-control signal; activation, % at 12.5 µM; actives 0.096% (n = 320,000); AID 504775;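 active means mean replicate activation of at least 60% and every replicate at or above 60%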;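 further: 0% = median plate neutral-control signal and 100% = twice that signal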
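material = CHO ldlA[mSR-BI] cells | medium = Ham's F12 with 0.5% BSA, HEPES 25 mM, pH 7.4 | reagent = fluorescent DiI-HDL, 10 µg/mL final | compound dosing = single-point compound dose | incubation = 3 h, 37 °C | measured by = bottom-read fluorescence, 550/595 nm | measure = HDL uptake via cellular fluorescence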
ATG4B inh: blocks human ATG4B protease cleavage of LC3 substrate. ATG4B cleavage of LC3-PLA2, NBD-HPC fluorescence, 1 h. inhibition, % at 8.33 µM. actives 0.51% (n = 340,000). AID 504462; in the data active means inhibition above about 40%
Target sequence (Q9Y4P1 whole entry, looked up): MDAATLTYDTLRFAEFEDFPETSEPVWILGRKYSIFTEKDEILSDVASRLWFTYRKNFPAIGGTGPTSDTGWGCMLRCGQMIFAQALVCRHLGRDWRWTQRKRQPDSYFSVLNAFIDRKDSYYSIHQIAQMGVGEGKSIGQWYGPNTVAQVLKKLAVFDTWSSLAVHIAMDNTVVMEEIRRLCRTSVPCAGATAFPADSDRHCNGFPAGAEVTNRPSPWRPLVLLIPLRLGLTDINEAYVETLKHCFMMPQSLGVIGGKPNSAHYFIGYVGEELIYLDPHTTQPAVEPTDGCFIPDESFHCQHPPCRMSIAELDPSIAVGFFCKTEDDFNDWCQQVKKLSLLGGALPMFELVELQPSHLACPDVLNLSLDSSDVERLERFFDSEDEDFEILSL
CAL PDZ FP-1: inhibitors of human CAL PDZ peptide binding; Q9HD26; purified CAL PDZ, TMR-peptide fluorescence polarization, 1 h; inhibition, % at 24.9 µM; actives 0.92% (n = 300,000);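 active means mean inhibition of at least 30% with at least half of replicates also reaching 30%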;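 further: 0% = DMSO neutral control and 100% = excess unlabeled competitor peptide PRC23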
SR-BI DiI inh: inhibitors of mouse SR-BI mediated HDL lipid uptake | actives 0.96% (n = 320,000) | ldlA[mSR-BI] CHO cells, DiI-HDL uptake fluorescence, 3 h | inhibition, % at 12.5 µM | Q61009 | AID 488896;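 active means mean replicate inhibition of at least 70% and a set share of replicates each scoring 70 or more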;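 further: 0% = median of neutral control wells and 100% = median of positive control wells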
CAL PDZ FP-2: blocks peptide binding to human CAL PDZ domain | purified CAL PDZ, TMR-peptide fluorescence polarization, 1 h | inhibition, % at 20 µM | actives 0.02% (n = 330,000) | AID 504414;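 active means highest replicate inhibition of at least 40%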;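 further: plate controls were DMSO neutral control wells for no effect and unlabeled competitor peptide control wells for full effect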
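Material: tagged CAL PDZ domain; buffer or medium: 25 mM sodium phosphate pH 7.4, 150 mM NaCl, TCEP, IgG, Thesit; compound dosing: single point, 20 µM; schedule: 1 h incubation at room temperature before polarization reading; measured by: FP readout, S and P plane fluorescence; read-out basis: percent inhibition from loss of millipolarization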
* marks the source's active call; other numbers are inactive results; / = not tested or not shown; + = active, no number.

SMILES	SR-BI DiI-HDL act	ATG4B inh	CAL PDZ FP-1	SR-BI DiI inh	CAL PDZ FP-2
O=C1c2ccccc2NC(c2ccc(Br)s2)N1O (stereo not given)	/	2	/	/	/
COc1cc(OC)c2cc(C(=O)N/N=C/c3cccc(OC)c3O)[nH]c2c1	-121	-14	-2	121*	3
CCOCCn1c(C)c(C(=O)OCC)c2cc(O)c3ccccc3c21	-73	-14	-1	73*	0
COc1cccc(OC)c1C(=O)Nc1cccc(C(C)=O)c1	14	-13	53*	-14	-2
COCCNc1nnc(SCC(=O)Nc2sc3c(c2C(=O)c2ccccc2)CCCC3)s1	-75	0	-2	75*	-1
CN(Cc1c(F)cccc1Cl)C(=O)C1CC(=O)N(CCc2ccccc2)C1 (stereo not given)	4	1	78*	-4	5
Cc1nc(C)c(-c2ccc(SCC(=O)Nc3cccc(Cl)c3C)nn2)s1	-22	36	-3	22	-2
Cc1ccc(NC(=O)CN2CCN(S(=O)(=O)c3ccc(F)cc3)CC2)cc1C	11	-17	-4	-11	-1
NS(=O)(=O)c1ccc2nc(NC(=O)c3ccc4c(c3)OCCO4)sc2c1	-61	3	63*	61	-1
COc1ccccc1C1CC(c2cccs2)=Nc2ccccc2S1 (stereo not given)	-15	1	-3	15	0
O=C(Nc1sc2c(c1C(=O)NC1CCCCC1)CCC2)c1ccco1	-75	-1	-2	75*	0
COc1ccc(NC(=O)CC(CC(=O)O)c2cc(OC)c(OC)c(OC)c2)cc1 (stereo not given)	8	3	59*	-8	0
COc1ccc(S(=O)(=O)N/N=C(/C)c2cccc(NC(=O)c3ccccc3Cl)c2)cc1	-41	-15	43*	41	-1
Cc1ccc(C)c(Cn2c(O)c(N=NC(=S)Nc3ccccc3F)c3ccccc32)c1	-84	-9	/	84*	-1
C/C=C(\C)C(=O)Nc1cccc(C2=NOC3(C2)C[C@@H](C(N)=O)N(C(=O)c2cc([N+](=O)[O-])cc([N+](=O)[O-])c2C)C3)c1 (stereo not given in full)	-30	-2	0	30	-5
Cc1ccc(NC(=O)c2c(-c3ccccc3)noc2C)nc1	18	0	+	-18	-1
O=C(NCCOc1ccccc1)c1ccccc1SCC(=O)N1CCCC1	-13	-10	1	13	0
CC(=O)Nc1ccc(NC(=O)c2cc(-c3ccccc3)nc3ccccc23)cc1	-75	0	5	75*	-1
CCSc1nc(-c2ccc(OC)cc2)cc(-c2ccccc2)c1C#N	-80	8	7	80*	0
CC(C)C1C(C#N)=C(N)Oc2n[nH]c(-c3cccs3)c21 (stereo not given)	23	-11	54*	-23	-1
COc1ccc2[nH]c(C(=O)N/N=C/c3ccc(O)cc3O)cc2c1	-99	22	-1	99*	5
Cc1[nH]n(-c2ccccc2)c(=O)c1/C=N/NC(=O)c1ccccc1F	-106	-2	-6	106*	-1
CCN1CCCc2cc(CN(CCN3CCOCC3)C(=S)Nc3cccc(C)c3)ccc21	-21	-3	53*	21	-1
O=C(CCn1cnnn1)Nc1ccc(Cl)cc1Cl	9	-3	86*	-9	-1
CCOc1ccccc1C(=O)NC1CCNCC1	-2	3	-6	2	0
SMILES	SR-BI DiI-HDL act	ATG4B inh	CAL PDZ FP-1	SR-BI DiI inh	CAL PDZ FP-2
CCCOc1cccc(-c2cc(C(=O)NN)c3ccccc3n2)c1	-84	-9	-2	84*	-3
O=C(Nc1ccc2c(c1)CCC2)c1ncoc1-c1ccccc1F	-6	-4	69*	6	-1
Cc1nn(C2CC(O)C(O)C(CO)O2)c(=O)[nH]c1=O (stereo not given)	10	3	-2	-10	0
O=S(=O)(N/N=C/c1ccc(N2CCOCC2)cc1)c1ccc(Br)cc1	/	1	4	/	0
COc1cc(Br)c(C(=O)c2nccc3cc(OC)c(OC)cc23)cc1OC	-15	16	-3	15	71*
O=S(=O)(CCNCc1ccco1)NC1CCCCC1	8	/	24	-8	-1
CCC(C)n1ncn(-c2ccc(N3CCN(c4ccc(O)cc4)CC3)cc2)c1=O (stereo not given)	-21	-6	-1	21	-1
Cc1ccccc1Oc1ncnc2sccc12	8	-3	/	-8	0
CCOc1c(CNCCCSc2nc(C)cc(C)n2)cccc1OC	-10	-2	/	10	-6
Cc1cc(Cl)ccc1OCC(=O)N1CCCCC1	0	1	-4	0	2
O=C(NNC(=O)c1ccc2ccccc2c1O)NC1CCCCC1	/	3	-2	90*	0
Cc1cc(C)nc(SCc2ccc(C(=O)N/N=C/c3cccc(O)c3O)cc2)n1	-93	-7	-5	93*	0
O=C(O)c1cccc(Cn2c(Cl)c(/C=N/NC(=O)c3ccccc3)sc2=O)c1	5	-2	-2	-5	-2
O=C(Nc1ccc(F)c(Cl)c1)C1CC2CCC1C2 (stereo not given)	-1	-1	16	1	-1
Cc1ccc(Cl)cc1NC(=O)COC(=O)CN1C(=O)C2CCCCC2C1=O (stereo not given)	6	-7	/	-6	0
COc1ccc(C(=O)NC2CCN(C(=O)Nc3ccccc3Cl)CC2)cc1	-33	0	3	33	0
Cc1ccccc1CN1C(=O)[C@@H]2Cc3c([nH]c4ccccc34)C(C)(C)N2C1=O	-67	-1	-6	67	-1
COc1ccc(-c2cc(C(=O)NCC3CCCO3)c3ccccc3n2)cc1 (stereo not given)	-63	-4	-4	63	0
CC(C)(C)NC(=O)CC1C[C@H](C(=O)N2CCOCC2)[C@@]2(C)c3[nH]c4ccccc4c3CCN2C1=O (stereo not given in full)	-77	2	-8	77*	0
CC(C)(C)[C@H]1COC(=O)CCCC/C=C\C[C@H](CC(=O)N(CCO)Cc2ccccc2)C(=O)N1	25	-7	106*	-25	-1
CCCn1nc(C(=O)Nc2cc(OCC)c(N3CCOCC3)cc2OCC)c2ccccc2c1=O	-56	-2	/	56	-1
COc1ccc([C@H]2CC(=O)C=C(c3ccccc3OC)C2)cc1OC	-35	-18	-2	35	-2
COC(=O)c1c(NC(=O)CN(C)CC(=O)Nc2ccc(C)cc2)sc2c1CCC(C)C2 (stereo not given)	-6	-3	69*	6	0
c1ccc(Oc2ncnc3sccc23)cc1	4	2	64*	-4	0

Compound activity (PubChem BioAssay)
